Shown are actives, neighbours in structure and some others; about 2.1% of the full set was active somewhere.
cardiac RTF act: cardiac RTF calcium sensitization; activation, % at 7.2 µM; AID 493008; P19429+P45379; IANBD-labeled TnC RTF fluorescence at EC20 calcium; 0% EC20 calcium, 100% full calcium; hit rate 0.24% among 340,000;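 active means activation above the mean over all tested compounds plus 3 SD, cut at about 30% in these data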;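 further: rise in fluorescence read as greater calcium sensitivity of cardiac thin filaments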
UCH37 inh: blocks the human deubiquitinase UCH37; purified proteasome/UCH37, Ub-AMC cleavage fluorescence; inhibition, % (no concentration beside the values); hit rate 0.33% among 330,000; AID 588478; Q9Y5K5;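 active means mean inhibition over replicate wells above about 20%, limit read from the data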;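 further: 0% = compound-free wells with enzyme and 100% = wells lacking proteasome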
Target sequence (Q9Y5K5 whole entry, looked up): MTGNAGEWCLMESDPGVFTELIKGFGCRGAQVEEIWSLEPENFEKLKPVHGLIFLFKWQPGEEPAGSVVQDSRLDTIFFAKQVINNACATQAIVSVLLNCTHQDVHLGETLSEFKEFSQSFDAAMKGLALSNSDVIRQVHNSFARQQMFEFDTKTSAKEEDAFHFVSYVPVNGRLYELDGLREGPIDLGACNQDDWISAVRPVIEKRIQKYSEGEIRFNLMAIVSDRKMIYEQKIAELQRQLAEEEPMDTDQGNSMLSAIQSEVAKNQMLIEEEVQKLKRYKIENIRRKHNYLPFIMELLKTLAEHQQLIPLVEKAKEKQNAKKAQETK
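System: Proteasome-associated human UCH37 deubiquitinase; Input: 0.15 nM proteasome in added enzyme buffer; Also added: Ub-AMC substrate from 1 µM stock; Incubation: 30 min compound-proteasome preincubation then 25 min substrate reaction, room temperature; Detection: fluorescence, ex 355 nm, em 460 nm; Read-out: % inhibition of Ub-AMC cleavage fluorescence; Benchmarks: no-proteasome and no-compound wells.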
ARNT TACC3 PPI: ARNT/TACC3 interaction disruption. hit rate 0.66% among 390,000. AID 623870. inhibition, % at 9.99 µM. AlphaScreen His-ARNT PAS-B/GST-TACC3 binding, luminescence; TACC3 fragment carries E629A point mutation;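 active means mean inhibition of replicates at least 50% and at least half of replicates each reaching 50%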;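 further: 0% = complete ARNT plus TACC3 wells and 100% = ARNT alone without TACC3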
Cardiac RTF inh: cardiac RTF calcium desensitization; P19429+P45379; IANBD-labeled cardiac RTF, Ca2+ fluorescence; inhibition, % at 7.15 µM; hit rate 0.12% among 340,000; AID 493244;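 active means inhibition above the mean inhibition of all tested compounds plus 3 SD, cut at about 17% in these data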;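 further: assay run at fixed EC70 calcium of 1.6 mM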
Efflux pump mplx: blocks antifungal efflux pumps in multiplex yeast assay | S. cerevisiae Candida pump triplex, Nile Red efflux | inhibition, % at 10 µM | hit rate 0.44% among 330,000 | AID 485275;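 active means plate passing quality check with inhibition over a set limit, or well fluorescence over plate mean plus 4 SD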;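 further: Nile Red retained in pooled yeast measured as flow cytometry median fluorescence; 0% = buffer negative control and 100% = Enniatin B positive control; higher means more Nile Red kept so more efflux inhibition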
SUMO Mot1 rescue: inhibitors of SUMOylation pathway: yeast Mot1-301 growth rescue | AID 2716 | growth rescue, % at 18.8 µM | hit rate 1% among 320,000 | S. cerevisiae Mot1-301 growth rescue, ATP luminescence, 38.5C; percent above DMSO median, 100 means doubled;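 active means every valid replicate shows activation above 250% relative to neutral control wells; inactive means the rest, any valid replicate at or below 250%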;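 further: OY570 slx delta 5 strain wells were the positive control but not used for scaling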
An asterisk follows results filed as active; i = inactive; nt = not tested or not shown.

SMILES | cardiac RTF act | UCH37 inh | ARNT TACC3 PPI | Cardiac RTF inh | Efflux pump mplx | SUMO Mot1 rescue
O=C(CN1CCCCC1)Nc1cc(Cl)ccc1Oc1ccccc1 | 4 | 2 | -13 | -8 | 0 | 113
COc1ccc(/C=c2\s/c(=C/C(=O)c3ccc(C)cc3)[nH]c2=O)cc1OC | 30* | nt | 3 | -42 | 0 | -7
CCC(C(=O)O)N1C(=O)/C(=C/c2cccn2C)SC1=S (stereo not drawn) | 23 | 23* | -1 | -38 | 1 | -14
C/C(=N\NC(=O)c1ccccc1)c1cc2cc([N+](=O)[O-])ccc2oc1=O | -6 | nt | 77* | -1 | 0 | 12
Cn1c(-c2ccc3c(c2)OCO3)cnc1N | 0 | 1 | 54* | -6 | 0 | 269
COc1cccc(C=Nn2c(SC)nnc2-c2ccccc2)c1OC | nt | -5 | nt | nt | nt | nt
CCc1n[nH]c(=S)n1N=Cc1ccc(NC(C)=O)cc1 | nt | 8 | nt | nt | nt | nt
ON=Cc1cc(Br)ccc1OCc1cccc(F)c1 | nt | 3 | nt | nt | nt | nt
O=C(CN1CCN(Cc2ccccc2)CC1)NN=Cc1cccnc1 | nt | 2 | nt | nt | nt | nt
CC(=O)NC(c1cccs1)c1cc(F)c2cccnc2c1O (stereo not drawn) | -1 | -3 | 56* | -10 | 0 | -15
C[C@@H]1CCCCO[C@@H](CN(C)S(=O)(=O)c2cccs2)[C@H](C)CN([C@H](C)CO)C(=O)c2cc(NS(C)(=O)=O)ccc2O1 | nt | nt | 17 | nt | nt | nt
COc1ccccc1NCC(=O)NN=Cc1cccnc1 | nt | 7 | nt | nt | nt | nt
O=C(C[C@@H]1CC[C@@H](NC(=O)Nc2cc(F)ccc2F)[C@H](CO)O1)Nc1ccccc1 | nt | nt | 7 | nt | nt | nt
CCOc1cc(C=NN2CCOCC2)ccc1OCc1ccc(C(=O)OC)o1 | nt | 3 | nt | nt | nt | nt
COc1ccc(-n2c(O)c(/C=N/NS(=O)(=O)c3cc(C)ccc3C)c3ccccc3c2=O)cc1OC | 114* | -6 | 2 | -70 | 0 | -3
CCc1ccc(S(=O)(=O)N=C2C=C(Sc3ncn[nH]3)C(=O)c3ccccc32)cc1 | nt | 80* | nt | nt | nt | nt
CN1CC=C2C(C#N)=C(N)C(C#N)(C#N)C(CCc3ccccc3)C2C1 (stereo not drawn) | 35* | -33 | 2 | -28 | 0 | 162
CC1CN(C)C(C)CC1=NOc1ccc([N+](=O)[O-])cc1 (stereo not drawn) | nt | 4 | nt | nt | nt | nt
CNc1nc2ccccc2n1N=Cc1cccc(OC)c1OC | nt | -17 | nt | nt | nt | nt
CC(C)COC(=O)c1cc(-c2ccc(C=Nn3cnnc3)o2)ccc1Cl | nt | -14 | nt | nt | nt | nt
Cc1ccc(S(=O)(=O)ON=C2CCCc3ccccc32)cc1 | nt | 6 | nt | nt | nt | nt
COc1ccccc1OCCn1c(=O)n(C)c2ccccc21 | -3 | 4 | 1 | -4 | 0 | 345*
Cc1cccc2c1-c1sc(C(=O)N3CCCCC3)cc1CO2 | -3 | -137 | 5 | 2 | 0 | -14
Cc1ccc(CON=CC2=C(Cl)c3ccccc3CC2)cc1 | nt | 3 | nt | nt | nt | nt
COCCNC(=O)C(=O)NN=Cc1ccccc1C(F)(F)F | nt | 4 | nt | nt | nt | nt
SMILES | cardiac RTF act | UCH37 inh | ARNT TACC3 PPI | Cardiac RTF inh | Efflux pump mplx | SUMO Mot1 rescue
COc1cc(/C=N/Nc2nc(=O)[nH]nc2C)cc([N+](=O)[O-])c1O | -4 | nt | 76* | -2 | 0 | 0
O=[N+]([O-])c1ccc(C=NN2CCN(c3ccncc3S(=O)(=O)N3CCCCC3)CC2)cc1 | nt | 3 | nt | nt | nt | nt
Cc1ccc(OCCC(=O)OCC(=O)c2c(N)n(CC(C)C)c(=O)n(C)c2=O)cc1 | -1 | 1 | 0 | 1 | 0 | 5
O=C(OCCN1C(=O)c2cccc3c(N4CCOCC4)ccc(c23)C1=O)c1ccccc1Cl | 112* | -16 | -21 | -95 | 1 | -2
NS(=O)(=O)c1ccc(-c2ccc(/C=C3\NC(=S)NC3=O)o2)cc1 | -5 | nt | 58* | -15 | 0 | 10
COc1cccc(N2CCN(c3ncnc4c3[nH]c3ccccc34)CC2C)c1 (stereo not drawn) | nt | nt | nt | nt | 0 | 523*
CC(=NNC(=S)NCc1ccccc1)c1ccc2ccccc2c1OC(F)F | nt | 1 | nt | nt | nt | nt
Cc1cc(C)nc(NC(=O)c2ccc(OC(C)C)cc2)n1 | -3 | 3 | 8 | -4 | 0 | 284*
COc1ccccc1C=NNc1nncc2ccccc12 | nt | 6 | nt | nt | nt | nt
CCSS(=O)(=O)c1cccc2cccnc12 | nt | nt | 65* | nt | 0 | -5
C/C(=N\NC(=O)C1CC1)c1ccccc1Br | 3 | nt | -7 | -6 | 0 | 1
O=C(NN=Cc1ccccn1)c1ccccc1 | nt | 3 | nt | nt | nt | nt
O=C1C2=C(c3ccccc31)[N+](=O)[C@@H]1CCCC[C@@H]1N2[O-] | 3 | 26* | 13 | -1 | 0 | 4
CCOC(=O)c1cc(CC)sc1NC(=O)c1ccc([N+](=O)[O-])c(N2CCOCC2)c1 | -6 | -9 | -8 | -13 | 0 | 371*
CC(=O)N1C(=O)C(=C2C=C(C)OC(C)=C2)c2ccccc21 | 66* | 4 | -1 | -24 | 0 | -15
Cc1csc(NN=Cc2ccc(O)c([N+](=O)[O-])c2)n1 | nt | 20* | nt | nt | nt | nt
O=C(NCCCN1CCOCC1)C(=O)NN=Cc1cccc2ccccc12 | nt | -1 | nt | nt | nt | nt
CCc1ccc(NC(=O)Cn2c3[n+](c4c(F)c(F)ccc42)CCCCC3)cc1 | 3 | 2 | 3 | -2 | 0 | 708*
COc1cccc(N2CCN(c3ncnc4c3[nH]c3ccc(F)cc34)CC2C)c1 (stereo not drawn) | 8 | -2 | -9 | 3 | 0 | 79
O=C(Nc1cc(C(F)(F)F)ccc1N1CCOCC1)c1ccncc1 | -1 | 5 | 5 | -6 | 0 | -13
Cc1ccc(C2OC(=O)c3ccccc32)cc1 (stereo not drawn) | -2 | 6 | -3 | 11 | 0 | 11
O=C1c2cccc3c(O)ccc(c23)C(=O)N1Cc1ccco1 | 574* | 9 | -1 | i | nt | nt
COc1cc([N+](=O)[O-])cc(/C=N/NC(=O)c2ccc(C)nc2)c1O | 3 | nt | 65* | -8 | 0 | -20
CC(C)(C)C(=O)NC(=S)Nc1ccccc1F | -5 | 4 | nt | -8 | 0 | 436*
CCOC(=O)c1cc(=O)c2c([N+](=O)[O-])ccc(OC)c2o1 | 4 | 1 | -2 | -4 | 0 | -14
SMILES | cardiac RTF act | UCH37 inh | ARNT TACC3 PPI | Cardiac RTF inh | Efflux pump mplx | SUMO Mot1 rescue
COc1ccc(NC(=S)NC(=NS(=O)(=O)c2ccc(C)cc2)c2ccccc2)cc1 | nt | 2 | nt | nt | nt | nt
COc1ccc(-c2cc(=O)n(-c3nc4ccccc4[nH]3)[nH]2)cc1 | 1 | 1 | 47* | -9 | 0 | -8
COc1ccc2c(CCNC(=O)c3ccc([N+](=O)[O-])cc3)c[nH]c2c1 | 0 | 27* | 22 | -8 | 0 | 226
CCc1noc(C)c1C(=O)Nc1nc(-c2cc(C)ccc2C)c(C)s1 | 6 | 2 | 10 | -6 | 0 | 108
COc1ccccc1N1CCN(C(=O)C2CCN(S(=O)(=O)c3ccccc3F)CC2)CC1 | 1 | -2 | 4 | -1 | 0 | -2
CCn1c(O)c(/C=N/NC(=O)c2ccncc2)c(=O)n(CC)c1=S | 97* | -2 | 24 | -88 | nt | nt

High-throughput results deposited in PubChem BioAssay by several laboratories.
